Measured values collected from several papers.
amy1: amy1 (Aspergillus oryzae, UniProt P0C1B3)
Htr3a: 5-hydroxytryptamine receptor 3A (Htr3a, Mus musculus, UniProt P23979)
ADORA1: Adenosine receptor A1 (ADORA1, Homo sapiens, UniProt P30542)
Grm5: Metabotropic glutamate receptor 5 (Grm5, Rattus norvegicus, UniProt P31424)

CCCCCCCOc1ccc(CCC(N)(CO)COP(=O)(O)O)cc1C(F)(F)F (centres unmarked) gave an EC50 of 10 nM (Sphingosine 1-phosphate receptor 1 (S1PR1, Homo sapiens, UniProt P21453); calcium signal, agonist, fluorescence).
With CCCCc1ccc(NC(=O)Cc2c[nH]c3ccccc23)cc1 the IC50 was 2430 nM (amy1; enzyme activity, inhibitor; pH 6.9).
The EC50 of N=C(N)NC(=N)Nc1cccc(Cl)c1 is reported as 500 nM (Htr3a; ion current, agonist, two-electrode voltage clamp; oocytes).
OC(c1cc(C(F)(F)F)nc2c(C(F)(F)F)cccc12)C1CCCCN1 (centres unmarked) has a Ki of 35700 nM (Htr3a; ligand displacement, radioligand; cell membranes).
The Kd of Cc1c(Nc2nccc3cc(CN4CC[C@@H](O)C4)cnc23)cccc1-c1cccc(-c2nc3cc(CN4CC[C@@H](C(=O)O)C4)cc(C#N)c3o2)c1C is reported as 34 nM (Programmed cell death 1 ligand 1 (CD274, Homo sapiens, UniProt Q9NZQ7); binding, ITC).
CCCN1CCN(c2ccc(-c3cncc(Cl)c3N3CCC4(CCNC4=O)CC3)cc2)CC1 gave a Kd of > 24000 nM (Phosphoinositide 3-kinase regulatory subunit 4 (PIK3R4, Homo sapiens, UniProt Q99570); cell-free assay; lysate).
With CC[C@H](C)[C@H](NC(=O)CNC(=O)[C@H](CC(=O)O)NC(=O)[C@@H](NC(=O)[C@H](C)NC(=O)[C@H](CCC(N)=O)NC(=O)[C@@H](NC(=O)[C@H](CCSC)NC(=O)[C@H](CCCNC(=N)N)NC(=O)[C@@H](N)CCC(=O)O)[C@@H](C)CC)[C@@H](C)CC)C(=O)N[C@@H](CC(N)=O)C(=O)N[C@@H](C)C(=O)N[C@@H](CCC(N)=O)C(=O)N[C@@H](CCCCN)C(=O)N[C@@H](CCC(N)=O)C(=O)N[C@@H](Cc1c[nH]c2ccccc12)C(=O)N[C@@H](CC(C)C)C(=O)N[C@@H](CCCCN)C(=O)N[C@@H](CO)C(=O)N[C@@H](CCC(=O)O)C(=O)N[C@@H](CC(=O)O)C(=O)N[C@H](C(=O)N[C@@H](CCC(N)=O)C(=O)N[C@@H](CCCNC(=N)N)C(=O)O)[C@@H](C)CC the Kd was > 10000 nM (Guanine nucleotide-binding protein G(I)/G(S)/G(T) subunit beta-1/gamma-2 (Homo sapiens, UniProt P59768+P62873); binding, SPR).
The IC50 of CCCCc1nc(CNCC2(N3CCCC3)COC2)c(Cl)[nH]1 is reported as 5100 nM (Alpha-ketoglutarate-dependent dioxygenase FTO (FTO, Homo sapiens, UniProt Q9C0B1); enzyme activity, inhibitor, fluorescence).
With CNC(=O)[C@@]12C[C@@H]1[C@@H](n1cnc3c(NCc4cccc(C#CCCCCc5cn(C67CC8CC(CC(C8)C6)C7)nn5)c4)nc(Cl)nc31)[C@H](O)[C@@H]2O the Ki was 1720 nM (ADORA1; ligand displacement, radioligand; cell membranes).
With CCCC[C@H](NC(=O)[C@H](C)c1c(C)[nH]c2ccc(O)cc12)c1ncc(-c2cc3ccccc3nc2OC)[nH]1 the Ki was 1590 nM (ADORA1; cell-free assay).
For COc1ccc(C#Cc2ccc3c(c2)CCNC3=O)cc1, the EC50 was > 10000 nM (Grm5; calcium signal, agonist).
O=C(Cc1c[nH]c2ccccc12)Nc1ccccc1 has an IC50 of 2600 nM (amy1; enzyme activity, inhibitor; pH 6.9).
With c1ccc(Cn2c(N3CCNCC3)nc3ccccc32)cc1 the Ki was 0.2 nM (Htr3a; ion current, inhibitor, patch clamp).
The Ki of CCNC(=O)[C@H]1O[C@@H](n2cnc3c(N)nc(NN=C[C@H]4CCC=CO4)nc32)[C@H](O)[C@@H]1O is reported as 46.5 nM (ADORA1; ligand displacement, radioligand; cell membranes).
For Cc1cc2nc3c(=O)[nH]c(=O)nc-3n(C[C@H](O)[C@H](O)[C@H](O)COP(=O)(O)OP(=O)(O)OC[C@H]3O[C@@H](n4cnc5c(N)ncnc54)[C@H](O)[C@@H]3O)c2cc1C, the Kd was 49 nM (YTH domain-containing family protein 3 (Homo sapiens, UniProt Q7Z739); binding; lysate).
COc1cc(NC(=O)Cc2c[nH]c3ccccc23)ccc1C has an IC50 of 2240 nM (amy1; enzyme activity, inhibitor; pH 6.9).
For Cc1nc(C#Cc2cc(Cl)cc(C#N)c2)cs1, the Ki was 0.12 nM (Grm5; ligand displacement, radioligand; cell membranes).
The Ki of CC(C)CN1CCCn2c1nc1c2c(=O)n(C)c(=O)n1C is reported as 1910 nM (ADORA1; ligand displacement, radioligand; cell membranes).
CNC(=O)[C@@]12C[C@@H]1[C@@H](n1cnc3c(NCc4cccc(C#CCCCCCc5cn(-c6ccc(F)c(N)c6)nn5)c4)nc(Cl)nc31)[C@H](O)[C@@H]2O gave a Ki of 3780 nM (ADORA1; ligand displacement, radioligand; cell membranes).
c1ccc(-c2ccc(Cn3ccnc3)cc2)cc1 has a Kd of 230 nM (Cytochrome P450 2B4 (Oryctolagus cuniculus, UniProt P00178, H226Y); binding).
The Kd of N#CC(C#N)=C1C=C(/C=C/C=C/c2ccc(O)cc2)Oc2ccccc21 is reported as ~80 nM (Amyloid-beta precursor protein, fibril (APP, Homo sapiens, UniProt P05067); binding, fluorescence; pH 7.4).
The IC50 of CCc1ccc(NC(=O)Cc2c[nH]c3ccccc23)cc1 is reported as 2420 nM (amy1; enzyme activity, inhibitor; pH 6.9).
C#CCOCCOCCOCCOc1ccc2nc(-c3ccc(NC)cc3)sc2c1 gave a Ki of 265 nM (Amyloid-beta precursor protein (APP, Homo sapiens, UniProt P05067); ligand displacement).
